According to ChEMBL document CHEMBL3865784 (Eur J Med Chem, 2016):
Activity calls are given as the source filed them. No cut-off for these calls is given here.

Experiments:
[1] = Cytotoxicity against human HCT116 cells expressing NQO1 assessed as reduction in cell viability after 72 hrs by MTT assay; format: functional, cell-based; conditions: HCT-116, 72 h
Outline: (§1)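 Cancer lines from NCI, grown in RPMI 1640 with 10% FBS, 2 mM L-glutamine, penicillin/streptomycin, 37 °C, 5% CO2; seeded 0.1 × 10^6 cells/well (HL-60) or 0.7 × 10^5 cells/well (solid tumours). Compounds in DMSO, final 0.1% v/v; DMSO vehicle as negative control.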

[2] = (§2) Cytotoxicity against NQO1-deficient mouse L929 cells assessed as reduction in cell viability after 72 hrs by MTT assay; format: toxicity, cell-based; conditions: mouse, NQO1-deficient L929 cells
[3] = Cytotoxicity against human OVCAR8 cells overexpressing NQO1 assessed as reduction in cell viability after 72 hrs by MTT assay; format: functional, cell-based; conditions: OVCAR-8, 72 h; outline: as §1
[4] = Cytotoxicity against NQO1-deficient human PBMC assessed as reduction in cell viability after 72 hrs by MTT assay; format: toxicity, cell-based; conditions: for IC50: pbmc
[5] = Cytotoxicity against human MDA-MB-435 cells overexpressing NQO1 assessed as reduction in cell viability after 72 hrs by MTT assay; format: functional, cell-based; conditions: MDA-MB-435, 72 h; outline: as §1
[6] = Cytotoxicity against NQO1-deficient chinese hamster V79 cells assessed as reduction in cell viability after 72 hrs by MTT assay; format: toxicity, cell-based, Cricetulus griseus; conditions: for IC50: v79
[7] = Cytotoxicity against human PC3 cells overexpressing NQO1 assessed as reduction in cell viability after 72 hrs by MTT assay; format: functional, cell-based; conditions: PC-3, 72 h
L929 [8] = experiment: Selectivity index, ratio of IC50 for NQO1-deficient mouse L929 cells to IC50 for human SF295 cells overexpressing NQO1
Outline: (§3)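 Selectivity index is IC50 in the normal cells divided by IC50 in the cancer line. Normal cells: V79 and L929 in DMEM, PBMC in RPMI with phytohaemagglutinin. Cancer lines in RPMI with 10% FBS, seeded at 0.1 × 10^6 (HL-60) or 0.7 × 10^5 cells/well (solid tumors). Absorbance 550 nm; nonlinear regression.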

OVCAR-8 [9] = experiment: Selectivity index, ratio of IC50 for NQO1-deficient human PBMC to IC50 for human OVCAR8 cells overexpressing NQO1
Outline: (§4)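 Selectivity index is IC50 in the normal cells divided by IC50 in the cancer line. All IC50s come from 72 h MTT assays. Normal cells: V79 and L929 in DMEM, PBMC in RPMI with phytohaemagglutinin. Cancer lines in RPMI with 10% FBS, seeded at 0.1 × 10^6 (HL-60) or 0.7 × 10^5 cells/well (solid tumors). Absorbance 550 nm; nonlinear regression.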

V79 [10] = experiment: Selectivity index, ratio of IC50 for NQO1-deficient chinese hamster V79 cells to IC50 for human MDA-MB-435 cells overexpressing NQO1; outline: as §3
PC-3 [11] = experiment: Induction of apoptosis in human PC3 cells assessed as externalization of phosphatidylserine on cell surface by measuring late apoptotic cells at 5 uM pretreated with NAC measured after 6 hrs by Annexin-V/FITC/PI staining by flow cytometry (reference value: 0%); format: functional
L929 [12] = experiment: Selectivity index, ratio of IC50 for NQO1-deficient mouse L929 cells to IC50 for NQO1-deficient human HL60 cells; format: functional; outline: as §3
HL-60 [13] = experiment: Selectivity index, ratio of IC50 for NQO1-deficient human PBMC to IC50 for NQO1-deficient human HL60 cells; outline: as §3
[14] = Cytotoxicity against human SF295 cells overexpressing NQO1 assessed as reduction in cell viability after 72 hrs by MTT assay; format: functional, cell-based; conditions: SF-295, 72 h
Mus musculus = species: Mus musculus; experiment: as §2; format: toxicity, cell-based; conditions: l929
L929 [15] = experiment: Selectivity index, ratio of IC50 for NQO1-deficient mouse L929 cells to IC50 for human MDA-MB-435 cells overexpressing NQO1; outline: as §3
OVCAR-8 [16] = experiment: Selectivity index, ratio of IC50 for NQO1-deficient chinese hamster V79 cells to IC50 for human OVCAR8 cells overexpressing NQO1; outline: as §4
PC-3 [17] = experiment: Induction of apoptosis in human PC3 cells assessed as externalization of phosphatidylserine on cell surface by measuring early apoptotic cells at 5 uM cotreated with NQO1 inhibitor dicoumarol measured after 6 hrs by Annexin-V/FITC/PI staining by flow cytometry (reference value: 0.93 +/- 0.05%); format: functional; design: scale not given: the % may be the effect or the level left
[18] = Selectivity index, ratio of IC50 for NQO1-deficient human PBMC to IC50 for human MDA-MB-435 cells overexpressing NQO1; outline: as §3
[19] = target: NAD(P)H dehydrogenase [quinone] 1 (Homo sapiens) (UniProt P15559); experiment: Activation of NQO1 in human PC3 cells assessed as induction of ROS generation at 5 uM after 1 hr by H2DCFDA probe based flow cytometric analysis; format: cell-based; conditions: PC-3
[20] = Cytotoxicity against NQO1-deficient human HL60 cells assessed as reduction in cell viability after 72 hrs by MTT assay; format: functional, cell-based; conditions: HL-60, 72 h; outline: as §1
V79 [21] = experiment: Selectivity index, ratio of IC50 for NQO1-deficient chinese hamster V79 cells to IC50 for human PC3 cells overexpressing NQO1; outline: as §3
HCT-116 [22] = experiment: Selectivity index, ratio of IC50 for NQO1-deficient chinese hamster V79 cells to IC50 for human HCT116 cells expressing NQO1; outline: as §4
HCT-116 [23] = experiment: Selectivity index, ratio of IC50 for NQO1-deficient human PBMC to IC50 for human HCT116 cells expressing NQO1; outline: as §4
L929 [24] = experiment: Selectivity index, ratio of IC50 for NQO1-deficient mouse L929 cells to IC50 for human PC3 cells overexpressing NQO1; outline: as §3
PC-3 [25] = experiment: Induction of apoptosis in human PC3 cells assessed as externalization of phosphatidylserine on cell surface by measuring late apoptotic cells at 5 uM cotreated with NQO1 inhibitor dicoumarol measured after 6 hrs by Annexin-V/FITC/PI staining by flow cytometry (reference value: 0%); format: functional; design: scale not given: the % may be the effect or the level left
L929 [26] = experiment: Selectivity index, ratio of IC50 for NQO1-deficient mouse L929 cells to IC50 for human OVCAR8 cells overexpressing NQO1; outline: as §3
PC-3 [27] = experiment: Induction of apoptosis in human PC3 cells assessed as externalization of phosphatidylserine on cell surface by measuring late apoptotic cells at 5 uM after 6 hrs by Annexin-V/FITC/PI staining by flow cytometry (reference value: 0%); format: functional
HCT-116 [28] = experiment: Selectivity index, ratio of IC50 for NQO1-deficient mouse L929 cells to IC50 for human HCT116 cells expressing NQO1; outline: as §4
PC-3 [29] = experiment: Selectivity index, ratio of IC50 for NQO1-deficient human PBMC to IC50 for human PC3 cells overexpressing NQO1; outline: as §3
HL-60 [30] = experiment: Selectivity index, ratio of IC50 for NQO1-deficient chinese hamster V79 cells to IC50 for NQO1-deficient human HL60 cells; format: functional; outline: as §3
PC-3 [31] = experiment: Induction of apoptosis in human PC3 cells assessed as externalization of phosphatidylserine on cell surface by measuring early apoptotic cells at 5 uM pretreated with NAC measured after 6 hrs by Annexin-V/FITC/PI staining by flow cytometry (reference value: 0.93 +/- 0.05%); format: functional
PC-3 [32] = experiment: Induction of apoptosis in human PC3 cells assessed as externalization of phosphatidylserine on cell surface by measuring early apoptotic cells at 5 uM after 6 hrs by Annexin-V/FITC/PI staining by flow cytometry (reference value: 0.93 +/- 0.05%); format: functional
SF-295 [33] = experiment: Selectivity index, ratio of IC50 for NQO1-deficient chinese hamster V79 cells to IC50 for human SF295 cells overexpressing NQO1; outline: as §3
SF-295 [34] = experiment: Selectivity index, ratio of IC50 for NQO1-deficient human PBMC to IC50 for human SF295 cells overexpressing NQO1; outline: as §3

Sequence of NAD(P)H dehydrogenase [quinone] 1 (Homo sapiens) (P15559 whole entry): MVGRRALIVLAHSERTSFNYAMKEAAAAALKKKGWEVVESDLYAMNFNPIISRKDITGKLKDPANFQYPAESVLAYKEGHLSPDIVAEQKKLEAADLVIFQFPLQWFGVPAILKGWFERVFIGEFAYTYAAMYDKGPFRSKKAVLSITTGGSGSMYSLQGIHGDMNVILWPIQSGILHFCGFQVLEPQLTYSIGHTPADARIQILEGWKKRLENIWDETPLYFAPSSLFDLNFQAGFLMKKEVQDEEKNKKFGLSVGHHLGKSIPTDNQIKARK

Compound	IC50 [1] [nM]	IC50 [3] [nM]	IC50 [5] [nM]	IC50 [7] [nM]	Ratio IC50 (L929 [8])	Ratio IC50 (OVCAR-8 [9])	Ratio IC50 (V79 [10])	Ratio IC50 (L929 [12])	Ratio IC50 (HL-60 [13])	IC50 [14] [nM]	IC50 (Mus musculus) [nM]	Ratio IC50 (L929 [15])	Ratio IC50 (OVCAR-8 [16])	Ratio IC50 [18]	IC50 [20] [nM]	Ratio IC50 (V79 [21])	IC50 [4] [nM]	Ratio IC50 (HCT-116 [22])	IC50 [6] [nM]	Activity (PC-3 [32]) [%]	further results
COc1cccc2c1C(=O)c1c(O)c3c(c(O)c1C2=O)C[C@@](O)(C(=O)CO)C[C@@H]3O[C@H]1C[C@H](N)[C@H](O)[C@H](C)O1 [DOXORUBICIN]	150	410	960	–	–	–	–	–	–	–	–	–	–	–	–	–	–	–	–	–	IC50 at 72 h [2]: 230 nM; IC50 at 72 h ([4]; human): 550 nM; IC50 at 72 h ([6]; Chinese hamster, NQO1-deficient V79 cells): 280 nM
CC1(C)OC2=C(C(=O)C(=O)c3ccccc32)C1Nc1cccc(-c2cn(C[Se]c3ccccc3)nn2)c1 (centres undefined)	140	200	230	380	2.7	6.9	4.9	13.4	19.8	340	940	4	5.6	6	70	2.9	1390	8	1130	16.61	Activity (PC-3 [11]): 0%; Activity (PC-3 [17]): 0.91%; Activity [19]: Active; Ratio IC50 (HCT-116 [23]): 9.9; Ratio IC50 (L929 [24]): 2.4; Activity (PC-3 [25]): 0%; Ratio IC50 (L929 [26]): 4.7; Activity (PC-3 [27]): 3.27%; Ratio IC50 (HCT-116 [28]): 6.7; Ratio IC50 (PC-3 [29]): 3.6; Ratio IC50 (HL-60 [30]): 16.1; Activity (PC-3 [31]): 0.89%
CC1(C)OC2=C(C(=O)c3ccccc3C2=O)C1Nc1cccc(-c2cn(C[Se]c3ccccc3)nn2)c1 (centres undefined)	1280	680	880	1710	3.1	4.8	4.2	3.1	3	1080	3380	3.8	5.5	3.7	1080	2.2	3330	2.9	3780	–	Ratio IC50 (SF-295 [33]): 3.5; Ratio IC50 (HCT-116 [23]): 2.6; Ratio IC50 (L929 [24]): 1.9; Ratio IC50 (L929 [26]): 4.9; Ratio IC50 (SF-295 [34]): 3; Ratio IC50 (HCT-116 [28]): 2.6; Ratio IC50 (PC-3 [29]): 1.9; Ratio IC50 (HL-60 [30]): 3.5
O=c1oc2ccccc2c(O)c1Cc1c(O)c2ccccc2oc1=O [DICUMAROL]	–	–	–	–	–	–	–	–	–	–	–	–	–	–	–	–	–	–	–	0.95	Activity (PC-3 [27]): 0%
CC(=O)N[C@@H](CS)C(=O)O [ACETYLCYSTEINE]	–	–	–	–	–	–	–	–	–	–	–	–	–	–	–	–	–	–	–	0.87	Activity (PC-3 [27]): 0%
[N-]=[N+]=NCC1CC2=C(O1)C(=O)c1ccccc1C2=O (centres undefined)	240	350	200	390	6.1	9.1	12.3	6.9	10.3	350	2150	10.7	7	16	310	6.3	3210	10.2	2470	–	Ratio IC50 (SF-295 [33]): 7; Ratio IC50 (HCT-116 [23]): 13.3; Ratio IC50 (L929 [24]): 5.5; Ratio IC50 (L929 [26]): 6.1; Ratio IC50 (SF-295 [34]): 9.1; Ratio IC50 (HCT-116 [28]): 8.9; Ratio IC50 (PC-3 [29]): 8.2; Ratio IC50 (HL-60 [30]): 7.9
CC1(C)OC2=C(C(=O)C(=O)c3ccccc32)C1n1cc(C[Se]c2ccccc2)nn1 (centres undefined)	–	2260	1060	2430	–	–	–	–	–	1310	2300	–	–	–	1290	–	1760	–	2650	15.07	Activity (PC-3 [11]): 0%; Activity (PC-3 [17]): 1.26%; Activity (PC-3 [25]): 0%; Activity (PC-3 [31]): 1.12%
